By IC50 is commonly meant the concentration that inhibits the measured activity by half. In general, inhibition refers to the percentage by which the read-out fell short of the control. A lower inhibition goes with a response near the control.

Consider 7 compounds from ChEMBL document CHEMBL1142540, “Novel piperidinylpyrimidine derivatives as inhibitors of HIV-1 LTR activation” (Bioorg Med Chem, 2008).

Data set [1] in a line: Inhibition of HIV1 LTR-driven CAT gene expression in PMA-stimulated HEK293-27-2 cells assessed as […]. The conditions noted are these: Human immunodeficiency virus 1.
Data set [2] can be described thus: Inhibition of HIV1 LTR-driven CAT gene expression in PMA-stimulated human JURKAT cells. The class given is cell-based. The conditions noted are these: Human immunodeficiency virus 1, Jurkat. In outline: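 Jurkat cells electroporated (140 V) with HIV-1 LTR-CAT plasmid p469 using DEAE-dextran and cultured 20 h. Cells then stimulated with PMA 10 ng/ml in presence of compound for 24 h at 37 °C, lysed by freeze-thaw.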

Data set [3] relates to Jurkat. In words: Cytotoxicity against human JURKAT cells. The format is cell-based. In outline:
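Cell number of treated Jurkat cells counted by Coulter counter to assess inhibition of proliferation.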

Data set [4] has as its system Jurkat. In words: Inhibition of HIV1 LTR-driven CAT gene expression in Tat-stimulated human JURKAT cells at 1 uM. The conditions noted are these: Human immunodeficiency virus 1. The class given is cell-based. In outline: (§1)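 Jurkat cells co-electroporated (140 V) with LTR-CAT p469 plus pSV-Tat using DEAE-dextran, cultured 20 h, then treated with compound alone (no PMA) for 24 h at 37 °C.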

The nature of data set [5]: Inhibition of HIV1 LTR-driven CAT gene expression in Tat-stimulated human JURKAT cells. The format is cell-based. Particulars: Human immunodeficiency virus 1, Jurkat. The method in brief:
as §1

The test system of the next data set is PBMC. The data set can be described thus: Inhibition of LPS-stimulated TNFalpha production in human PBMC. The format is functional, cell-based. In outline: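 Human PBMC from healthy donors isolated by Ficoll-Paque, seeded at 1×10^5 cells/well in RPMI 1640 with 10% heat-inactivated FBS and L-glutamine. Stimulated with LPS 0.1 ug/ml final, compound added at the same time (DMSO below 0.1%), 20 h; supernatants collected for TNF-α.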

Data set [6] is described as follows: Inhibition of Tat-induced HIV1 LTR transactivation in human HeLa cells assessed as CAT expression after 2 days. The conditions noted are these: Human immunodeficiency virus 1, HeLa, 48 h. The class given is cell-based.
Data set [7] is described as follows: Inhibition of Tat-induced HIV1 LTR transactivation. On the set-up: species or system Human immunodeficiency virus 1. In outline: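 Jurkat cells electroporated at 140 V with HIV-1 LTR-CAT plasmid p469 (1 µg) plus pSV-Tat (0.5 µg) and DEAE-dextran, then cultured 20 h at 37 °C. Cells were exposed to compound without PMA for 24 h and lysed. Reported as % inhibition at 5 µM or IC50, single determination.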

Where only a bound is given, the exact number is not on record here.

`CC(=O)CCCCn1c(=O)c2c(ncn2C)n(C)c1=O` [PENTOXIFYLLINE]: in data set [1], the 50% inhibitory concentration (IC50) came out at 500000 nM.
In the case of `COc1ccc(OC)c(Cc2cc(C3CCN(C(=O)c4ccc5c(c4)OCO5)CC3)nc(N)n2)c1`, the half-inhibitory concentration (IC50) is 200 nM in data set [2], below 1000 nM in data set [5] and 7700 nM in the data set on PBMC. Further, the Activity entry in the data set on Jurkat [3] is given as “Non-toxic”. The inhibition in the data set on Jurkat [4] stood at 58%.
For `C[S+]([O-])c1ccc(-c2nc(-c3ccc(F)cc3)c(-c3ccncc3)[nH]2)cc1` (stereo not drawn) [SB-203580], the IC50 in data set [6] was 100 nM.
On the same count and under the same terms, next, `Cn1cc(C(=O)O)c(=O)c2cc(F)c(N3CC=C(c4ccccc4)CC3)c(C(F)(F)F)c21` [FLUOROQUINOLINE K37]: below 160 nM.
The compound `O=C1CN=C(c2ccc[nH]2)c2cc(Cl)ccc2N1` came in with an IC50 in data set [7] of 100 nM.
Consider `CSc1ccc(Cc2cc(C3CCN(C(=O)c4ccc5c(c4)OCO5)CC3)nc(N)n2)cc1`, for which the half-maximal inhibitory concentration (IC50) in data set [2] is 200 nM; in data set [5], below 1000 nM. For the same compound, in the data set with Jurkat [3], the Activity result is “Non-toxic”. This compound yielded an inhibition with Jurkat [4] of 57%.
Regarding `COc1cc(Cc2cc(C3CCN(C(=O)c4ccc5c(c4)OCO5)CC3)nc(N)n2)cc(OC)c1`, the results for the IC50 (in data set [2]; in data set [5]; in the data set with PBMC) were 300 nM, below 1000 nM and 3300 nM, respectively. Besides, the Activity result in the data set with Jurkat [3] is recorded as “Non-toxic”. Further, in the data set on Jurkat [4], the inhibition was 56%.
